Measured values from different studies.
Protocols differ between the studies behind these lines.
Observed: cell growth or viability

SMILES	cell line	technique	time	IC50 [µM]
NNc1nc2ccc(Br)cc2c(=O)n1-c1ccccc1	SW480	MTT	48 h	136
O=C(NO)c1ccc(Cn2cnc3c(Nc4ccc(Br)cc4F)ncnc32)cc1	MM1.S	MTT	72 h	1.87
CC1(P2(=O)CCCCC2)C=CCC=C1	SW480	MTT	72 h	> 100
NNc1nc2ccc(Br)cc2c(=O)n1-c1ccc(F)cc1	SW480	MTT	48 h	14.7
Cc1cc(Nc2ncnc3ccc(NC4=NC(C)(C)CO4)cc23)ccc1Oc1ccn2ncnc2c1	NCI-N87	ATP luminescence	–	0.0898
Cc1ccc(NNc2nc3c(Cl)cc(Cl)cc3c(=O)n2-c2ccccc2)cc1	SW480	MTT	48 h	132
O=C(NO)c1ccc(Cn2cnc3c(Nc4cccc([N+](=O)[O-])c4)ncnc32)cc1	MM1.S	MTT	72 h	1.56
COc1cccc2c1C(=O)c1c(O)c3c(c(O)c1C2=O)C[C@@](O)(C(=O)CO)C[C@@H]3O[C@H]1C[C@H](N)[C@H](O)[C@H](C)O1	SW480	MTT	24 h	0.79
CC(=O)Nc1ccc(O)cc1	THLE-2	MTT	–	28.6
CC1=CC(=O)C(C(C)C)=CC1=O	FR2	SRB	48 h	< 100
O=C(NO)Nc1nc2c(Cl)cc(Cl)cc2c(=O)n1-c1ccc(Cl)cc1	SW480	MTT	48 h	> 200
Cc1nc(Nc2ncc(C(=O)Nc3c(C)cccc3Cl)s2)cc(N2CC[C@H](O)C2)n1	Toledo	ATP luminescence	72 h	> 10
C=C1CC[C@@H]2[C@](C)(CO)[C@H](O)CC[C@@]2(C)[C@@H]1C/C=C1/C(=O)OC[C@H]1O	SW480	MTT	24 h	5.08
Cc1cc2c(C(=O)O)cccc2n1-c1nc2c(c(NCc3ccccc3)n1)CCCN2	MM1.S	–	72 h	0.9
CC(C)C[C@H](NC(=O)[C@@H]1Cc2c(F)c(F)c(c(F)c2F)Sc2ccc(cc2)CC(=O)N[C@@H](C(C)C)C(=O)N1)C(=O)[C@@]1(C)CO1	D283 Med	–	–	0.091
CS(=O)(=O)CCNCc1ccc(-c2ccc3ncnc(Nc4ccc(OCc5cccc(F)c5)c(Cl)c4)c3c2)o1	NCI-N87	ATP luminescence	–	0.0572
CN(C)C(=O)Nc1nc2ccc(Br)cc2c(=O)n1-c1ccccc1	SW480	MTT	48 h	> 200
COc1cccc2c1C(=O)c1c(O)c3c(c(O)c1C2=O)C[C@@](O)(C(=O)CO)C[C@@H]3O[C@H]1C[C@H](N)[C@H](O)[C@H](C)O1	HGC-27	–	96 h	0.166
CC1(P2(=O)CCCCC2)CCCCC1	SW480	MTT	72 h	> 100
C#Cc1cccc(Nc2ncnc3cc(OCCOC)c(OCCOC)cc23)c1	SW480	MTT	48 h	11.2
Nc1ccccc1NC(=O)c1ccc(Cn2cnc3c(Nc4ccc(Cl)cc4)ncnc32)cc1	MM1.S	MTT	72 h	1.13
CN(C)C(=O)Nc1nc2c(Cl)cc(Cl)cc2c(=O)n1-c1ccccc1	SW480	MTT	48 h	> 200
COc1ccc(Nc2ncnc3c2ncn3Cc2ccc(C(=O)NO)cc2)cc1	MM1.S	MTT	72 h	2.04
